Results on 12 compounds are retold here after ChEMBL document CHEMBL1142937, “Synthesis, affinity profile, and functional activity of muscarinic antagonists with a 1-methyl-2-(2,2-alkylaryl-1,3-oxathiolan-5-yl)pyrrolidine structure” (J Med Chem, 2007).

For assay [1], the target named is T1, Muscarinic acetylcholine receptor M4 (Homo sapiens, UniProt P08173).
T1 sequence (P08173 whole entry): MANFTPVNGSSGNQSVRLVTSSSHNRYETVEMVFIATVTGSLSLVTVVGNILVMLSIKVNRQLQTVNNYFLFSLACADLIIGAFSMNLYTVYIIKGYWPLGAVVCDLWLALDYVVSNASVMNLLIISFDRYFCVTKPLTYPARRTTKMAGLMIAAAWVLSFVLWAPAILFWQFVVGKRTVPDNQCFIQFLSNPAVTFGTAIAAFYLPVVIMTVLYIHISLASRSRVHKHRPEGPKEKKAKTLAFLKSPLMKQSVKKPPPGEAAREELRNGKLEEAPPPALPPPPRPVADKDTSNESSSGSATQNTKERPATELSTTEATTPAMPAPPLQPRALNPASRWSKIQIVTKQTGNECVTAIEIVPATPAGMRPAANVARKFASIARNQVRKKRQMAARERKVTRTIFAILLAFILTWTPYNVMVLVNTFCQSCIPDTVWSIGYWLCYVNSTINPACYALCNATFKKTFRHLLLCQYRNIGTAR
As to the kind of experiment: Binding affinity to human cloned muscarinic receptor M4 expressed in CHO cells. The format is cell-based.

Assay [2] concerns the target Muscarinic acetylcholine receptor M3 (Cavia porcellus) (UniProt Q8VH26). As to the kind of experiment: Antagonist activity at muscarinic receptor M3 assessed as contraction of guinea pig ileum. Type of assay: functional, tissue-based. The settings on record: filed as antagonist. The essentials:
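Isolated guinea pig tissue preparations (stimulated left atria, ileum, lung strips), run in vitro by a previously described protocol, with the ileum method slightly modified. Agonist dose–response curves were recorded before and after one or two antagonist concentrations. pKb = log(DR−1) − log[B], where DR is the ratio of agonist ED50 after/before antagonist. Some cases were expressed as pA2 from Schild plots constrained to slope −1.0.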

In assay [3] the target is Muscarinic acetylcholine receptor M2 (Cavia porcellus). As to the kind of experiment: Antagonist activity at muscarinic receptor M2 assessed as contraction of electrically-stimulated guinea pig left atria. The settings on record: for Kb: read-out: pA2 (converted); for pKb: filed as antagonist.
For assay [4], the target named is T2, Muscarinic acetylcholine receptor M5 (Homo sapiens, UniProt P08912).
T2 sequence (P08912 whole entry): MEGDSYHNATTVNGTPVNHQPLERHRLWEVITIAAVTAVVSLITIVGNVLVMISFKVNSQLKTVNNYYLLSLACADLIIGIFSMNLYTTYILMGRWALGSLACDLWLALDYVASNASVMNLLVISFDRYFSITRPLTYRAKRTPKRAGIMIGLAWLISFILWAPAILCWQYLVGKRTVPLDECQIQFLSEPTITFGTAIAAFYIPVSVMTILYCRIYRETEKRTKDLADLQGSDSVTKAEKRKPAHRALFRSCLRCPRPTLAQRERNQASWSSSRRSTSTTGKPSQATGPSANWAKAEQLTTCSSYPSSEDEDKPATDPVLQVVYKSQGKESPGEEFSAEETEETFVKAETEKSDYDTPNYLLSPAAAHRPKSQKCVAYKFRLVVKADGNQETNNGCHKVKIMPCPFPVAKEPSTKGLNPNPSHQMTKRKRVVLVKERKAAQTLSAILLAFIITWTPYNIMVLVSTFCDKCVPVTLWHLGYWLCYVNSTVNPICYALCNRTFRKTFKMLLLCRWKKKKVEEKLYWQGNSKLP
As to the kind of experiment: Binding affinity to human cloned muscarinic receptor M5 expressed in CHO cells. Type of assay: cell-based. In short, it runs like this: (§1)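 Equilibrium radioligand binding on CHO cells expressing the cloned human muscarinic subtype. Affinity is reported as pKi.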

Assay [5] addresses T3, Muscarinic acetylcholine receptor M1 (Homo sapiens, UniProt P11229).
T3 sequence (P11229 whole entry): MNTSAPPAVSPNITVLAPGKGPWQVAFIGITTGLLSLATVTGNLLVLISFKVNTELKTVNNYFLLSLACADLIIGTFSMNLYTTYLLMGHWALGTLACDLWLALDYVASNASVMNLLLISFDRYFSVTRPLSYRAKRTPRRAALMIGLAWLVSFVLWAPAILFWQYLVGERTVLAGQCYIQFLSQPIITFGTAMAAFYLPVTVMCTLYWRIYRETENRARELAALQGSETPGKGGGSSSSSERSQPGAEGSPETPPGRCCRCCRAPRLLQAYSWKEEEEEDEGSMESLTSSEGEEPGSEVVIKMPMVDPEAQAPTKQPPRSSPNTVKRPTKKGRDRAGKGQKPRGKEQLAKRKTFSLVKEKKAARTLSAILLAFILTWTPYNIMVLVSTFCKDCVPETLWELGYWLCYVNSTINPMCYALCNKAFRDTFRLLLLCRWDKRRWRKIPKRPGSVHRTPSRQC
As to the kind of experiment: Binding affinity to human cloned muscarinic receptor M1 expressed in CHO cells. The format is cell-based.

For assay [6], the system named is Muscarinic acetylcholine receptor M1, putative (Oryctolagus cuniculus). The settings on record: Vas deferens, filed as antagonist.
Assay [7] deals with Muscarinic acetylcholine receptor M4, putative (Cavia porcellus). As to the kind of experiment: Antagonist activity at putative muscarinic receptor M4 assessed as contraction of electrically-stimulated guinea pig lung strips. The settings on record: filed as antagonist.
Assay [8] deals with T4, Muscarinic acetylcholine receptor M2 (Homo sapiens, UniProt P08172).
T4 sequence (P08172 whole entry): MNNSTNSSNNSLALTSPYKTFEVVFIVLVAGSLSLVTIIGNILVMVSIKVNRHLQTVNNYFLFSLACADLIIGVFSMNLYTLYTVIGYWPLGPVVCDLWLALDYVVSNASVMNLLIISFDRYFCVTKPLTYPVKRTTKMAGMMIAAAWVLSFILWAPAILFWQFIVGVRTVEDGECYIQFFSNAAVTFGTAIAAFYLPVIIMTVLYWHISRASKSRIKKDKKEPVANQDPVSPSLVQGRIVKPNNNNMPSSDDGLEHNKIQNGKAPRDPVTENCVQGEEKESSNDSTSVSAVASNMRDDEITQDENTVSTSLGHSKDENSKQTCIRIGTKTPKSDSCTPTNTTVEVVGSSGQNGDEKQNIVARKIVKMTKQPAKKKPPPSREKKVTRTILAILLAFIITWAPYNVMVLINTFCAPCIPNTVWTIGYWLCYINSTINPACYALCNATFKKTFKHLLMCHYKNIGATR
As to the kind of experiment: Binding affinity to human cloned muscarinic receptor M2 expressed in CHO cells. Type of assay: cell-based. In short, it runs like this: as §1

Assay [9] concerns the target Muscarinic acetylcholine receptor M3 (Homo sapiens, UniProt P20309). As to the kind of experiment: Binding affinity to human cloned muscarinic receptor M3 expressed in CHO cells. Type of assay: cell-based.

Chain of Muscarinic acetylcholine receptor M3 (P20309 whole entry): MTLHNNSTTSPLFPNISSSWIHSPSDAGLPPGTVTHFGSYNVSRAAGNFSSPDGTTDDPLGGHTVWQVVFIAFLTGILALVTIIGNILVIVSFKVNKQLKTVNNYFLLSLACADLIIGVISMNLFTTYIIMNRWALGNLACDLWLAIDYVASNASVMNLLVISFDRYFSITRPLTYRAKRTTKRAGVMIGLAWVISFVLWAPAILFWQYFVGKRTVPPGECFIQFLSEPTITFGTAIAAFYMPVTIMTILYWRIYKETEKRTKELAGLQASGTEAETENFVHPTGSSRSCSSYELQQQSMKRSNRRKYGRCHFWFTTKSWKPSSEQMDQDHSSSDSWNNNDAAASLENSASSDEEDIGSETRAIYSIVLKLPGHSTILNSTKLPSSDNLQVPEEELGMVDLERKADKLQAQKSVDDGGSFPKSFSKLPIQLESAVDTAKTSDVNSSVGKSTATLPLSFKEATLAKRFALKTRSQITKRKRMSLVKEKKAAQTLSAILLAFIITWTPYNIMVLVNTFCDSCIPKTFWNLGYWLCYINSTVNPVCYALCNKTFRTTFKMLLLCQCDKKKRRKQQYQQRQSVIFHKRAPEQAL
Chain of Muscarinic acetylcholine receptor M3 (Cavia porcellus) (Q8VH26 1-587): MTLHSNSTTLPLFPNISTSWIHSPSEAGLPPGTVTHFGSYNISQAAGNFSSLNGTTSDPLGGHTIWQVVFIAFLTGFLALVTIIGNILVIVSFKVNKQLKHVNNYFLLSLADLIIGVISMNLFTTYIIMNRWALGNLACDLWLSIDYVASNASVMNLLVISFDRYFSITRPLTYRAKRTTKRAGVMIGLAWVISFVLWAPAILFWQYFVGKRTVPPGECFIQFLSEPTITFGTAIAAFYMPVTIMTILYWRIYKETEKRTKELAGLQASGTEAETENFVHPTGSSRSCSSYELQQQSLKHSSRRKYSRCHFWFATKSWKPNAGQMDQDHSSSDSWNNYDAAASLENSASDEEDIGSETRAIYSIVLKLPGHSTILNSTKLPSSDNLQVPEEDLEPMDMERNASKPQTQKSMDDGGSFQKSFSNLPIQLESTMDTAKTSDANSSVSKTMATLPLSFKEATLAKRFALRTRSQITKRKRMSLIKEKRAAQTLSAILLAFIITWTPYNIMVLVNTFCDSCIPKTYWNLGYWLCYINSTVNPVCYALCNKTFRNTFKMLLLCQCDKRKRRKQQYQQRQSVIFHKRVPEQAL

For the compound `C[N+]1(C)CCC[C@H]1[C@H]1CS[C@@](c2ccccc2)(C2CCCCC2)O1`, the Ki is 0.871 nM (antagonist) in assay [1]; 0.107 nM (antagonist) in [4]; 0.117 nM (antagonist) in assay [5]; 0.955 nM (antagonist) in [8]; 0.339 nM (antagonist) in [9]. In addition, the pKb in [2] was 9.66; in assay [6], 9.97; in assay [7], 7.99. In addition, the Kb in assay [3] is recorded as 1 nM (antagonist).

As to `C[N+]1(C)CCC[C@H]1[C@H]1CSC(c2ccccc2)(c2ccccc2)O1`, the Ki in assay [1] is on record as 0.468 nM (antagonist); in assay [4] it was 0.407 nM (antagonist); in assay [5], 0.295 nM (antagonist); in [8], 0.468 nM (antagonist); in [9], 0.741 nM (antagonist). Further, the pKb in assay [2] is 9.16; in assay [3], 8.78; in assay [6], 9.56; in assay [7], 7.79.

`C[N+]1(C)CCC[C@@H]1[C@@H]1CSC(c2ccccc2)(c2ccccc2)O1`: the Ki in assay [1] was 3.47 nM (antagonist); in assay [4], 3.47 nM (antagonist); in assay [5], 2.34 nM (antagonist); in assay [8] it was 3.39 nM (antagonist); in assay [9], 5.01 nM (antagonist). For the same compound, the pKb was 8.26 in [2], 7.76 in assay [3], 8.49 in assay [6] and 6.52 in assay [7].

Turning to `CN1CCC[C@H]1[C@H]1CSC(c2ccccc2)(c2ccccc2)O1`, the Ki was 3.31 nM (antagonist) in assay [1]; 5.62 nM (antagonist) in assay [4]; 3.47 nM (antagonist) in [5]; 4.9 nM (antagonist) in assay [8]; 5.25 nM (antagonist) in assay [9]. Also, the pKb in assay [2] was 8.05; in assay [3], 7.58; in assay [6], 7.93; in assay [7], 6.41.

Turning to `C[N+]1(C)CCC[C@@H]1[C@@H]1CS[C@@](c2ccccc2)(C2CCCCC2)O1`, the Ki was 0.708 nM (antagonist) in assay [1]; 0.776 nM (antagonist) in assay [4]; 0.501 nM (antagonist) in [5]; 0.832 nM (antagonist) in assay [8]; 0.912 nM (antagonist) in [9]. The pKb in [2] is 8.79; in [3] it was 8.6; in assay [6], 9.53; in assay [7] it was 6.47.

Turning to `C[N+]1(C)CCC[C@@H]1[C@@H]1CS[C@](c2ccccc2)(C2CCCCC2)O1`, the inhibition constant Ki in assay [1] is recorded as 1.82 nM (antagonist); in assay [4] it was 3.24 nM (antagonist); in [5] it was 0.955 nM (antagonist); in assay [8], 1.48 nM (antagonist); in [9], 4.9 nM (antagonist). The pKb is 8.84 in assay [2], 8.54 in [3], 8.49 in assay [6] and 6.55 in [7].

For the compound `CN1CCC[C@@H]1[C@@H]1CS[C@](c2ccccc2)(C2CCCCC2)O1`, the inhibitory constant (Ki) is recorded as 1 nM (antagonist) in [1]; 2 nM (antagonist) in [4]; 0.347 nM (antagonist) in assay [5]; 1.07 nM (antagonist) in assay [8]; 2.19 nM (antagonist) in assay [9]. Besides, the pKb in assay [2] was 8.55; in [3], 8.07; in assay [6], 9.16; in assay [7], 6.03.

For the compound `CN1CCC[C@@H]1[C@@H]1CS[C@@](c2ccccc2)(C2CCCCC2)O1`, the Ki in assay [1] is on record as 1.26 nM (antagonist); in assay [4], 1.2 nM (antagonist); in assay [5] it was 0.912 nM (antagonist); in assay [8] it was 4.47 nM (antagonist); in assay [9], 1.45 nM (antagonist). Also, the pKb was 7.65 in assay [2], 7.13 in assay [3], 7.95 in assay [6] and 5.98 in [7].

Regarding `CN1CCC[C@H]1[C@H]1CS[C@](c2ccccc2)(C2CCCCC2)O1`, the Ki in [1] is listed as 1.2 nM (antagonist); in [4], 2 nM (antagonist); in [5] it was 1.48 nM (antagonist); in assay [8] it was 4.27 nM (antagonist); in assay [9], 1.7 nM (antagonist). For the same compound, the pKb in [2] is 7.7; in assay [3] it was 6.91; in [6], 8.32; in [7] it was 5.92.

With `CN1CCC[C@@H]1[C@@H]1CSC(c2ccccc2)(c2ccccc2)O1`, the Ki in [1] is given as 2 nM (antagonist); in assay [4], 3.24 nM (antagonist); in assay [5], 0.759 nM (antagonist); in assay [8], 2.75 nM (antagonist); in assay [9], 2.45 nM (antagonist). The pKb in assay [2] was 8.44; in assay [3] it was 7.97; in assay [6], 8.66; in assay [7] it was 6.06.

Consider `C[N+]1(C)CCC[C@H]1[C@H]1CS[C@](c2ccccc2)(C2CCCCC2)O1`, for which the Ki in assay [1] is 0.871 nM (antagonist); in [4] it was 0.2 nM (antagonist); in assay [5], 0.251 nM (antagonist); in [8], 0.776 nM (antagonist); in assay [9], 0.589 nM (antagonist). For the same compound, the pKb is 8.5 in assay [2], 9.52 in assay [6] and 7.47 in assay [7]. Also, the Kb in assay [3] is 4.27 nM (antagonist).

In the case of `CN1CCC[C@H]1[C@H]1CS[C@@](c2ccccc2)(C2CCCCC2)O1`, the Ki was 2.34 nM (antagonist) in assay [1]; 1.35 nM (antagonist) in assay [4]; 1.38 nM (antagonist) in assay [5]; 2.75 nM (antagonist) in [8]; 0.891 nM (antagonist) in assay [9]. Further, the negative-log Kb (pKb) in [2] is 8.92; in assay [3] it was 8.82; in assay [6] it was 7.41; in assay [7] it was 6.22.

In general, Ki refers to a measure of affinity in units of concentration, obtained from inhibition or displacement. A higher Ki goes with weaker binding. One may read the pKb as the Kb on a negative log10 scale, so that one unit is a factor of ten.
